This is an account of results in ChEMBL document CHEMBL2010680, “Short cyclic peptides derived from the C-terminal sequence of α1-antitrypsin exhibit significant anti-HIV-1 activity” (Bioorg Med Chem Lett, 2012).

In data set [1] the test system is Human immunodeficiency virus 1. Nature of the data set: Antiviral activity against Human immunodeficiency virus 1 3B infected in human MT2 cells assessed as inhibition of viral replication after 4 days by ELISA. The class given is functional, organism-based. As to conditions: MT2, 96 h. The method, boiled down: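 Read-out is HIV-1 gag p24 antigen in culture supernatants, measured by ELISA and collected on the fourth day post-infection.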

Data set [2] is described as follows: Inhibition of Human immunodeficiency virus 1 3B envelope glycoprotein-mediated cell-cell fusion of infected H9 cells to human MT2 cells measured 2 hrs after wash out by fluorescence analysis. It is filed as cell-based. The settings on record: MT2, 2 h. The method, boiled down:
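Fluorescence-labeled H9/HIV-1 IIIB cells were washed, then mixed with MT-2 cells at 1:5 for 2 h at 37 °C, without or with peptide at graded concentrations. Fused cells were counted by fluorescence microscopy, percent inhibition of fusion was calculated, and IC50 was derived from the dose-response.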

Data set [3] can be described thus: Cytotoxicity against human MT2 cells after 4 days by XTT assay. It is filed as cell-based. The essentials: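 Peptide at graded concentrations was added to an equal volume of MT-2 cells (5 × 10^5/ml) and incubated 4 days at 37 °C. XTT (1 mg/ml) was added, and 4 h later soluble formazan was read at 450 nm with a 650 nm reference. CC50 was calculated from the dose-response.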

For data set [4], the system named is Human immunodeficiency virus 1. Nature of the data set: Antiviral activity against Human immunodeficiency virus type 1 SF162 pseudovirus expressing envelope glycoprotein 160 infected in human U87 cells after 48 hrs by luminometric analysis. The class given is functional, cell-based, U-87MG ATCC. As to conditions: Human immunodeficiency virus 1, SF162 ISOLATE, U-87 MG. The method, boiled down:
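U87-CCR5 cells were seeded overnight. Pseudovirus (1 ng p24/well) was preincubated with peptide at the indicated concentration for 30 min at 37 °C, then added to the cells for 48 h. Cells were washed with PBS and lysed, and luciferase activity was measured by luminometer. Each peptide was tested in triplicate; data are mean ± SD.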

Peptide text beside a SMILES is read from it.

One may read the IC50 as the midpoint of a concentration-inhibition curve. As usually defined, the CC50 is the concentration giving 50% cytotoxicity. Take `CC(C)C[C@@H]1NC(=O)[C@H](Cc2ccccc2)NC(=O)[C@H](C(C)C)NC(=O)[C@H](Cc2ccccc2)NC(=O)[C@@H]2CCCN2C(=O)[C@H](CS)NC(=O)[C@H](CCC(=O)O)NC1=O` (cyclo(CPFVFLE)): the IC50 in data set [1] was 55.8 µM; in data set [2] it was 116 µM. The CC50 at 96 h in data set [3] is > 200 µM.

On to H-PFVFLM-OH, for which the values for the IC50 in data set [1] and in data set [2] were > 100 µM and > 200 µM, respectively.

As to H-EFVFLM-OH, in data set [1], the IC50 is > 100 µM.

For the molecule H-FVFLM-OH, the half-maximal inhibitory concentration (IC50) in data set [1] was > 100 µM.

As for H-NKPFVFLM-OH, the concentration for half-maximal inhibition (IC50) in data set [1] was > 100 µM.

As for H-PFVFLR-OH, the half-maximal inhibitory concentration (IC50) is > 100 µM in data set [1] and > 200 µM in data set [2].

In the case of `CC(C)C[C@@H]1NC(=O)[C@H](Cc2ccccc2)NC(=O)[C@H](C(C)C)NC(=O)[C@H](Cc2ccccc2)NC(=O)[C@@H]2CCCN2C(=O)[C@H](CS)NC(=O)[C@H](CCCNC(=N)N)NC1=O` (cyclo(CPFVFLR)), the results for the IC50 in data set [1] and in data set [2] were 74.1 µM and 74 µM, respectively. Besides, the cytotoxic concentration (CC50) at 96 h in data set [3] is > 200 µM.

On to H-KPFVFLM-OH, for which, in data set [1], the IC50 was > 100 µM.

With H-PEVFLM-OH, the IC50 is > 100 µM in data set [1] and > 200 µM in data set [2].

For H-PFVFLE-OH, the values for the IC50 in data set [1] and in data set [2] were > 100 µM and > 200 µM, respectively.

In the case of `CSCC[C@@H]1NC(=O)[C@H](CC(C)C)NC(=O)[C@H](Cc2ccccc2)NC(=O)[C@H](C(C)C)NC(=O)[C@H](Cc2ccccc2)NC(=O)[C@@H]2CCCN2C(=O)[C@H](CS)NC1=O` (cyclo(CPFVFLM)), the concentration for half-maximal inhibition (IC50) was 8.96 µM in data set [1], 67.2 µM in data set [2] and 5.95 µM in data set [4]. For the same molecule, the CC50 at 96 h in data set [3] was > 200 µM.

Consider H-PFVYLI-OH, for which the 50% inhibitory concentration (IC50) in data set [1] is > 100 µM.

For the molecule `CSCC[C@@H]1NC(=O)[C@H](CC(C)C)NC(=O)[C@H](Cc2ccccc2)NC(=O)[C@H](C(C)C)NC(=O)[C@H](CCC(=O)O)NC(=O)[C@@H]2CCCN2C(=O)[C@H](CS)NC1=O` (cyclo(CPEVFLM)), the 50% inhibitory concentration (IC50) in data set [1] was > 100 µM; in data set [2] it was > 200 µM. The CC50 at 96 h in data set [3] is > 200 µM.
